Experimental data published in PMC2735501 (Journal of medicinal chemistry, 2009).

Legend:
IL-5 production = IL-5 production by OVA stimulated mouse splenocytes; format: cell-based; conditions: pure compounds or fractions
Summary of the method: (§1)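 Female Balb-C mice (6–8 weeks) were immunized s.c. weekly for four weeks with 25 µg OVA adsorbed to 1 mg alum in 200 µl PBS. Splenocytes were strained and resuspended at 1.3×10^6 cells/mL in RPMI-1640, then given test material in DMSO plus OVA. Replicate control wells held DMSO or DMSO+OVA. Supernatant cytokines were read by sandwich ELISA at 450 nm against standards in each replicate assay. Viability was checked by trypan blue count.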

[1] = system: cytokine production by OVA stimulated splenocytes; assay: Mouse splenocyte cytokine assay; format: cell-based; conditions: for inhibiting TH2 cytokine production compared with dexamethasone (in words): IL-5, IL-13, 10 nM (Figure 9)
Summary of the method: as §1

Structure (SMILES): C[C@@H]1OC(=O)[C@@H](NC(=O)c2cccc(NC=O)c2O)[C@@H](C)OC(=O)[C@H](Cc2ccccc2)[C@H]1O [compound 10]
- suppression of IL-5 production (in words) (IL-5 production): low micromolar
- suppression of cytokine production by OVA stimulated splenocytes (in words) [1]: low micromolar

Structure (SMILES): CC(C)C(=O)O[C@H]1[C@H](C)OC(=O)[C@@H](NC(=O)c2cccc(NC=O)c2O)[C@@H](C)OC(=O)[C@@H]1Cc1ccccc1 [compound 2]
- inhibiting TH2 cytokine production compared with dexamethasone (in words) [1]: as effective as dexamethasone

Structure (SMILES): CCCCCC[C@H]1C(=O)O[C@H](C)[C@H](NC(=O)c2cccc(NC=O)c2O)C(=O)O[C@@H](C)[C@@H]1OC(=O)c1ccccc1 [compound 7]
- inhibiting TH2 cytokine production compared with dexamethasone (in words) [1]: as effective as dexamethasone
